# Measured values collected from several papers.
# Compare with care: the assays were run in different laboratories.
# Target: Tyrosine-protein kinase Fes/Fps (FES, Homo sapiens, UniProt P07332)
SMILES,effect on,action,technique,tested at,quantity,result
CS(=O)(=O)N1CCCC(NC(=O)[C@H](CCC2CCCCC2)NC(=O)c2ccc(CNC(=O)c3cnc4ccccn34)cc2)C1 (some centres unmarked),cell-free assay,,competition with immobilised ligand,0.1 µM,remaining binding,100%
CCCOc1ccc(OC)c(F)c1C(=O)c1ccc(C(=O)N[C@@H]2CNC[C@H]2NC(=O)c2ccc3[nH]ncc3c2)cc1,enzyme activity,inhibitor,,10 µM,remaining activity,79%
CNCc1ccc(-c2cc(-c3nc(-c4ccc(S(=O)(=O)C(C)C)cc4)cnc3N)on2)cc1,enzyme activity,inhibitor,,0.4 µM,inhibition,0%
Cc1ccc(NC(=O)c2ccc(CN3CCN(C)CC3)cc2)cc1Nc1nccc(-c2cncc(-c3oncc3C)c2)n1,enzyme activity,inhibitor,,0.5 µM,remaining activity,≤ 50%
C[C@@H]1CN(c2cc(-c3n[nH]c4ccc(OC5(C)CC5)cc34)ncn2)C[C@H](C)O1,cell-free assay,,competition with immobilised ligand,0.1 µM,remaining binding,87%
CNC(=O)c1cc(Oc2ccc(NC(=O)Nc3ccc(Cl)c(C(F)(F)F)c3)cc2)ccn1,cell-free assay,,,0.5 µM,remaining signal,104%
O=c1nc(-c2ccccn2)sc2ccccc12,cell-free assay,,competition with immobilised ligand,1 µM,remaining binding,100%
CC(C)(C)c1nc2c(s1)c1nc(N)ncc1c1ccc(NS(=O)(=O)c3c(F)cccc3F)c(F)c12,enzyme activity,inhibitor,radiometric,1 µM,remaining activity,93%
O=c1cc(-c2cccc3c2Sc2ccccc2S3)oc(N2CCOCC2)c1,enzyme activity,inhibitor,,0.5 µM,remaining activity,104%
CN([C@@H]1CCc2c(CC(=O)O)c3cc(S(C)(=O)=O)ccc3n2C1)S(=O)(=O)c1ccc(F)cc1,cell-free assay,,competition with immobilised ligand,1 µM,remaining binding,92%
CN1CC(Oc2cnc(C#N)cc2-c2ccn3nc(NC(=O)C4CC4)cc3c2)C1,enzyme activity,inhibitor,,1 µM,inhibition,8%
c1nc2c(Nc3ccc4c(c3)OCCO4)nc(Nc3ccc4c(c3)OCCO4)nc2[nH]1,enzyme activity,inhibitor,,10 µM,activity vs control,62%
COc1ccc2c(O[C@@H]3C[C@H]4C(=O)N[C@]5(C(=O)O)CC5/C=C\CCCCC[C@H](NC(=O)OC5CCCC5)C(=O)N4C3)cc(-c3csc(NC(=O)C(C)C)n3)nc2c1C (some centres unmarked),cell-free assay,,competition with immobilised ligand,1 µM,remaining binding,100%
O=C(Nc1cnn(-c2csc(C(=O)NC3COC3)c2)c1)Nc1ccccc1Cl,enzyme activity,inhibitor,,5 µM,remaining activity,99.3%
CCCS(=O)(=O)Nc1ccc(F)c(C(=O)c2c[nH]c3ncc(-c4ccc(Cl)cc4)cc23)c1F,enzyme activity,inhibitor,,1 µM,inhibition,< 20%
CC(C)(O)[C@H]1CC[C@H](Nc2ccc3ncc(-c4cccc(C(F)(F)F)c4)n3n2)CC1,enzyme activity,inhibitor,,1 µM,remaining activity,95.4%
Cc1ccc(C(=O)Nc2ccc(CN3CCN(C)CC3)c(C(F)(F)F)c2)cc1C#Cc1cnc2cccnn12,enzyme activity,,,23.5 nM,remaining activity,100%
COc1cc2ncnc(Nc3ccc(Oc4ccccc4)c(C)c3C)c2cc1OC,enzyme activity,inhibitor,,1 µM,inhibition,7%
Cc1ccc(C(=O)NCc2ccsc2)cc1C#Cc1cn(C(C)C)c2ncnc(N)c12,enzyme activity,inhibitor,,1 µM,activity vs control,93%
CN(c1ccnc(CNc2nc(Nc3ccc4c(c3)CC(=O)N4)ncc2C(F)(F)F)n1)S(C)(=O)=O,cell-free assay,,competition with immobilised ligand,1 µM,remaining binding,74%
CC/C(=N\NC(=O)NCc1cccc(O)c1)c1ccc(O)c(C)c1O,enzyme activity,inhibitor,,0.1 µM,inhibition,1.2%
COc1ccc2c(c1)O[C@H](c1ccc(OC)c(OC)c1)C[C@@H]2NC(=O)C1(c2ccc3c(c2)OC(F)(F)O3)CC1,cell-free assay,,competition with immobilised ligand,1 µM,remaining binding,97%
Cc1ccc(NC(=O)c2ccc(C)c(C(F)(F)F)c2)cc1C#Cc1nn(C2CCC(O)CC2)c2ncnc(N)c12 (centres unmarked),cell-free assay,,,10 µM,remaining signal,34%
